Assays:
[1] = target: T1, Sucrase-isomaltase, intestinal (Rattus norvegicus, UniProt P23739); experiment: Inhibition of rat small intestinal isomaltase after 30 mins by glucose-oxidase method
How it was run: (§1)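 Enzyme source was rat small-intestinal brush border membrane vesicles suspended in 0.1 M maleate buffer, pH 6.0. Substrate solutions, prior to mixing, were maltose 74 mM (maltase), sucrose 74 mM (sucrase) and isomaltose 7.4 mM (isomaltase). Substrate, inhibitor and enzyme were incubated at 37 °C for 30 min, then stopped by 2 min boiling. Released glucose was measured by glucose oxidase. Final DMSO was 2.5%.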

[2] = target: T1, Sucrase-isomaltase, intestinal; experiment: Inhibition of rat small intestinal sucrase after 30 mins by glucose-oxidase method; how it was run: as §1
[3] = target: T1, Sucrase-isomaltase, intestinal; experiment: Competitive inhibition of rat intestinal isomaltase
[4] = target: T1, Sucrase-isomaltase, intestinal; experiment: Competitive inhibition of rat intestinal sucrase

T1 sequence (P23739 1-1013 limits assumed): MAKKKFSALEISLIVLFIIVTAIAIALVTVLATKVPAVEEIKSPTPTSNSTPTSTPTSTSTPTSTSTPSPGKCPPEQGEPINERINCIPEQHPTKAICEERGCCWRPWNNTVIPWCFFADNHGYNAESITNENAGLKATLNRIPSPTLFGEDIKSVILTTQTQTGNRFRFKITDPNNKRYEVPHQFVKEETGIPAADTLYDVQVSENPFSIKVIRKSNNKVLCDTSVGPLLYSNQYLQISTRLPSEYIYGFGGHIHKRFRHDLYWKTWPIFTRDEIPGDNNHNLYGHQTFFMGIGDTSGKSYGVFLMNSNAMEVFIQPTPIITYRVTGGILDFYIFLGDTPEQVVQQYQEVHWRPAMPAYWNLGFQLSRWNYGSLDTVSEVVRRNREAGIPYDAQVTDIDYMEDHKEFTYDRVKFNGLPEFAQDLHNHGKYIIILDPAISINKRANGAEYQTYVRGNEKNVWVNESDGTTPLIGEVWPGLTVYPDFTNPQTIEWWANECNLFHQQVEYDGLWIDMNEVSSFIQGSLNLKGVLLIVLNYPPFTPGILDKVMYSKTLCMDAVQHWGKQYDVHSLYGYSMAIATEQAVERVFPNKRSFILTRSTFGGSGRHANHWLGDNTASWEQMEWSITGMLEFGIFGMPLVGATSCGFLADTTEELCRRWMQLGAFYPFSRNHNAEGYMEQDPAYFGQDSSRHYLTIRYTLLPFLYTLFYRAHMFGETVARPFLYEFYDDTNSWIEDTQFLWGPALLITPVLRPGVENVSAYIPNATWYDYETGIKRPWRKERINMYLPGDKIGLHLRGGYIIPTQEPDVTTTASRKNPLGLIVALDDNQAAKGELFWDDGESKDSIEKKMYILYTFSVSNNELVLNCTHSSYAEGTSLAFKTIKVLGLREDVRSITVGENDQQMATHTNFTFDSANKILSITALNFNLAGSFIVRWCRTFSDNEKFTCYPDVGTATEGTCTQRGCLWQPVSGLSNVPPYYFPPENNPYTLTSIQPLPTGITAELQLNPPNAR
T1 sequence (P23739 1014-1841 limits assumed): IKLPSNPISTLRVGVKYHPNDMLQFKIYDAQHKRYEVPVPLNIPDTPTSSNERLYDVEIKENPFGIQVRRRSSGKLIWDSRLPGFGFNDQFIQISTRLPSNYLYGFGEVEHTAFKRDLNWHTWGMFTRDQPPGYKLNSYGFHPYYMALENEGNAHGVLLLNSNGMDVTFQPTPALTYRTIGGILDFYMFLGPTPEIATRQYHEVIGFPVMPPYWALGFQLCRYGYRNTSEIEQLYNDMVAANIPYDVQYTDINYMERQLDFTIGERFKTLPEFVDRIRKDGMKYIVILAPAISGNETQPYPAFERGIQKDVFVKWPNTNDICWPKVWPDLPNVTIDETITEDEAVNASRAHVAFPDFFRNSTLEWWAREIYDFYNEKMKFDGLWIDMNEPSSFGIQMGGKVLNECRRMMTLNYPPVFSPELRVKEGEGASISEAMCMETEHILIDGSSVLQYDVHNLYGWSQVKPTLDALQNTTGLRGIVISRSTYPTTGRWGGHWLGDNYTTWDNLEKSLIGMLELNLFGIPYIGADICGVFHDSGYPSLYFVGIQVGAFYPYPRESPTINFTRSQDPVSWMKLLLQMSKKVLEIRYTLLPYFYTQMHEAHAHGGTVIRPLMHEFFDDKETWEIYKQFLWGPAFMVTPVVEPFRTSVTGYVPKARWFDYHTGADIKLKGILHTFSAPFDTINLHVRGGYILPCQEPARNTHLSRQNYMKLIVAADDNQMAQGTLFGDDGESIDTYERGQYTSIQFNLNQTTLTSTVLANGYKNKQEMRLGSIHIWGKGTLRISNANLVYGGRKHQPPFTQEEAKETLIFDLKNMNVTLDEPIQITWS

| SMILES | IC50 [1] | IC50 [2] | Ki [3] | Ki [4] |
| --- | --- | --- | --- | --- |
| CO[C@@H](CO)[C@H](O)C[S+]1C[C@@H](O)[C@H](O)[C@H]1CO (single isomer, unassigned) | 390 nM | 460 nM |  |  |
| CCO[C@@H](CO)[C@H](O)C[S+]1C[C@@H](O)[C@H](O)[C@H]1CO (single isomer, unassigned) | 270 nM | 120 nM |  |  |
| CCCCCCCCCCCCCO[C@@H](CO)[C@H](O)C[S+]1C[C@@H](O)[C@H](O)[C@H]1CO (single isomer, unassigned) | 950 nM | 1300 nM |  |  |
| OC[C@H](OCc1ccccc1)[C@H](O)C[S+]1C[C@@H](O)[C@H](O)[C@H]1CO (single isomer, unassigned) |  | 320 nM |  |  |
| O=S(=O)([O-])O[C@@H](CO)[C@H](O)C[S@+]1C[C@@H](O)[C@H](O)[C@H]1CO [SALACINOL] |  |  | 1410 nM | 957 nM |
